Tested on: Epidermal growth factor receptor (Homo sapiens), P00533 [L858R]
Test: Binding affinity to human EGFR L858R mutant at 500 nM by cell-based competition binding assay relative to control in presence of DTT
In short: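 Commercial (Ambit) competitive kinase-binding panel of 90 kinases measured the binding profile. Run under reducing conditions of 7.5 mM DTT. Binding is expressed relative to control.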

SMILES: CO[C@@H]1[C@H](N(C)C(=O)CCC(=O)NCCC(=O)NCCC(=O)NCCC(N)=O)C[C@H]2O[C@]1(C)n1c3ccccc3c3c4c(c5c6ccccc6n2c5c31)C(=O)NC4
- Activity: 53%
